Measurements taken from ChEMBL document CHEMBL4368943 (J Med Chem, 2019).
Activity calls are given as the source filed them. No cut-off for these calls is given here.

Columns and labels:
[1] = target: T1, Protein cereblon/Estrogen receptor/Cullin-4A (Homo sapiens) (UniProt P03372+Q96SW2+Q13619); assay: Protac activity against cereblon/cullin 4A/ERalpha in human MCF7 cells assessed as ERalpha degradation by measuring ER protein/GADPH ratio at 1 nM after 4 hrs by Western blot analysis relative to control; format: cell-based
How it was run: (§1)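 MCF-7 cells (DMEM, 10% FBS, passages 3−8) exposed 4 h. Lysed in RIPA with protease inhibitors; equal protein on 10% SDS-PAGE, PVDF, anti-ERα blot. Membranes stripped and reprobed for GAPDH. ERα/GAPDH ratio normalized to DMSO = 100; DC50 from densitometry of the dose series.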

[2] = target: T1, Protein cereblon/Estrogen receptor/Cullin-4A (Homo sapiens); assay: Protac activity against cereblon/cullin 4A/ERalpha in human MCF7 cells assessed as ERalpha degradation by measuring ER protein/GADPH ratio at 10 nM after 4 hrs by Western blot analysis relative to control; format: cell-based; how it was run: as §1
[3] = target: T1, Protein cereblon/Estrogen receptor/Cullin-4A (Homo sapiens); assay: Protac activity against cereblon/cullin 4A/ERalpha in human MCF7 cells assessed as ERalpha degradation by measuring ER protein/GADPH ratio at 100 nM after 4 hrs by Western blot analysis relative to control; format: cell-based; how it was run: as §1
[4] = target: T1, Protein cereblon/Estrogen receptor/Cullin-4A (Homo sapiens); assay: Protac activity against cereblon/cullin 4A/ERalpha in human MCF7 cells assessed as ERalpha degradation by measuring ER protein/GADPH ratio at 1000 nM after 4 hrs by Western blot analysis relative to control; format: cell-based; how it was run: as §1
[5] = Binding affinity to His-TEV-tagged VHL (54 to 213 residues) (unknown origin)/Elongin B (1 to 118 residues)/Elongin C (1 to 96 residues) expressed in Escherichia coli BL21(DE3) by FP assay; set-up: species or system Homo sapiens
How it was run: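 Competitive FP. Tracer is a fluorescent VHL ligand (Kd 2.3 nM). VHL–ElonginB/C complex and tracer each at 5 nM final, preincubated. Compound in DMSO (5 µL into 95 µL) for 60 min at room temperature with shaking. Ex 485/em 530 nm. IC50 by nonlinear regression; Ki from probe KD and protein/probe concentrations. Duplicate, three independent experiments.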

[6] = target: T2, von Hippel-Lindau disease tumor suppressor/Estrogen receptor/Cullin-2 (Homo sapiens, UniProt P03372+P40337+Q13617); assay: Protac activity against VHL/cullin2/ERalpha in human MCF7 cells assessed as ERalpha degradation by measuring ER protein/GADPH ratio at 1 nM after 4 hrs by Western blot analysis relative to control; format: cell-based; how it was run: as §1
[7] = target: T2, von Hippel-Lindau disease tumor suppressor/Estrogen receptor/Cullin-2; assay: Protac activity against VHL/cullin2/ERalpha in human MCF7 cells assessed as ERalpha degradation by measuring ER protein/GADPH ratio at 10 nM after 4 hrs by Western blot analysis relative to control; format: cell-based; how it was run: as §1
[8] = target: T2, von Hippel-Lindau disease tumor suppressor/Estrogen receptor/Cullin-2; assay: Protac activity against VHL/cullin2/ERalpha in human MCF7 cells assessed as ERalpha degradation by measuring ER protein/GADPH ratio at 100 nM after 4 hrs by Western blot analysis relative to control; format: cell-based; how it was run: as §1
[9] = target: T2, von Hippel-Lindau disease tumor suppressor/Estrogen receptor/Cullin-2; assay: Protac activity against VHL/cullin2/ERalpha in human MCF7 cells assessed as ERalpha degradation by measuring ER protein/GADPH ratio at 1000 nM after 4 hrs by Western blot analysis relative to control; format: cell-based; how it was run: as §1
MCF7 [10] = assay: Inhibition of cell growth in human MCF7 cells after 4 days by wst-8-based colorimetric analysis; format: functional; details: MCF7, 96 h
How it was run: (§2)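 Cells seeded at 1500/well overnight, then exposed to graded compound doses for 4 days. Growth read by colorimetric WST-8 assay. GI50 from fitted curves. MCF-7 cells were kept in DMEM, 10% FBS, passages 3−8; human mammary epithelial cells were run the same way.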

MCF7 [11] = assay: Inhibition of cell growth in human MCF7 cells after 4 days by wst-8-based colorimetric analysis relative to control; format: functional; how it was run: as §2
MCF7 [12] = assay: Antiproliferative activity against human MCF7 cells at 10 to 300 nM after 5 days by crystal violet staining based assay; format: functional, cell-based
How it was run: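 MCF-7 cells in DMEM with 10% FBS and penicillin/streptomycin, passages 3−8, exposed to compounds at 10, 100 and 300 nM for 5 days, then fixed and stained with crystal violet.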

[13] = target: T2, von Hippel-Lindau disease tumor suppressor/Estrogen receptor/Cullin-2; assay: Protac activity against VHL/cullin2/ERalpha in human MCF7 cells assessed as ERalpha degradation by measuring reduction in ER protein level pre-treated with raloxifene for 2 hrs followed by compound exposure at 30 nM for 4 hrs by Western blot analysis; format: cell-based

T1 sequence (P03372 whole entry, looked up): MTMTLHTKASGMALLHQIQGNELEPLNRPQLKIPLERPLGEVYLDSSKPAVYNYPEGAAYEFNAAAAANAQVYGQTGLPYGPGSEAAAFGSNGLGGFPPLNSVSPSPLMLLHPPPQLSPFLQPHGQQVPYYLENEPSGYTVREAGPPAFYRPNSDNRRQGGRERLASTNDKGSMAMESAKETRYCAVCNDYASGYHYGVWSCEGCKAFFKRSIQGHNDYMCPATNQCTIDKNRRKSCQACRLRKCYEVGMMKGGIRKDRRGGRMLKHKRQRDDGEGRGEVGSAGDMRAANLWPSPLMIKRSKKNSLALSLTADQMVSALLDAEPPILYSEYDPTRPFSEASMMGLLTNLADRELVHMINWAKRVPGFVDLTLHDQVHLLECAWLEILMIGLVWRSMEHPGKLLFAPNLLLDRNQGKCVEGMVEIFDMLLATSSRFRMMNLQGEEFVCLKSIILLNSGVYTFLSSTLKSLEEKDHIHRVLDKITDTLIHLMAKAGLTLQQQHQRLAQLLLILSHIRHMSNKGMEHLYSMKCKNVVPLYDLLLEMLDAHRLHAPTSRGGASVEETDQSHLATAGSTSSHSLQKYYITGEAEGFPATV
T1 sequence (Q13619 whole entry, looked up): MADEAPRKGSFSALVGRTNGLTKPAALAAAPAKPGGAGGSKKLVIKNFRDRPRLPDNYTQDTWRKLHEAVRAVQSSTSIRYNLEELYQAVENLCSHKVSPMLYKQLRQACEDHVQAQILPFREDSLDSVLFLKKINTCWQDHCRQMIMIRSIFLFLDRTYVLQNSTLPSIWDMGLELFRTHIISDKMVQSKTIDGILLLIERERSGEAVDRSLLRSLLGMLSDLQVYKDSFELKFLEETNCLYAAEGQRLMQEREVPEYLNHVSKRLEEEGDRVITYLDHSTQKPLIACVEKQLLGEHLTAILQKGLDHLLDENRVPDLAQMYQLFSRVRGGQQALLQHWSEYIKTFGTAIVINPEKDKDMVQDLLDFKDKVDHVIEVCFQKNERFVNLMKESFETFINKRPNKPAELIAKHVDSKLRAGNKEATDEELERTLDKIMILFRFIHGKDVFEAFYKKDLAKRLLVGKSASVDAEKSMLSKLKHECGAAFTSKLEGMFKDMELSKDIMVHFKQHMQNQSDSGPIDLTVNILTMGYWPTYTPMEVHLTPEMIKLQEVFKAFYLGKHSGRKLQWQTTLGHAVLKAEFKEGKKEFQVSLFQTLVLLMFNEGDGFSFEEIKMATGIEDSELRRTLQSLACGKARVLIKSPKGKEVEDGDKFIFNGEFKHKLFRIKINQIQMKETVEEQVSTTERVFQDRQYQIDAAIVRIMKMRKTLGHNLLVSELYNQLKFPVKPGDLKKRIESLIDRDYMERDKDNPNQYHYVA
T1 sequence (Q96SW2 whole entry, looked up): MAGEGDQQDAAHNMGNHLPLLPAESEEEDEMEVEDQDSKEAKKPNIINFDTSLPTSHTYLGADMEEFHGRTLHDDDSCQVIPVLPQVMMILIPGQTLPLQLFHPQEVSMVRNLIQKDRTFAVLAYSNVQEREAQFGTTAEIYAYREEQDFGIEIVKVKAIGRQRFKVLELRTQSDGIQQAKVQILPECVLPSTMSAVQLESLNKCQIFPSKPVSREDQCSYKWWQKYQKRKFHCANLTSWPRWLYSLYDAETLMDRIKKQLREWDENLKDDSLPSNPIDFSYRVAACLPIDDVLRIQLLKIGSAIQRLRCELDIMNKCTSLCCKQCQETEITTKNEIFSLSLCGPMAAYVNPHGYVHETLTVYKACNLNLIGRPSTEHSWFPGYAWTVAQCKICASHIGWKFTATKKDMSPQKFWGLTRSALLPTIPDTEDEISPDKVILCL
T2 sequence (P03372 whole entry, looked up): as the sequence (P03372 whole entry, looked up) above
T2 sequence (P40337 whole entry, looked up): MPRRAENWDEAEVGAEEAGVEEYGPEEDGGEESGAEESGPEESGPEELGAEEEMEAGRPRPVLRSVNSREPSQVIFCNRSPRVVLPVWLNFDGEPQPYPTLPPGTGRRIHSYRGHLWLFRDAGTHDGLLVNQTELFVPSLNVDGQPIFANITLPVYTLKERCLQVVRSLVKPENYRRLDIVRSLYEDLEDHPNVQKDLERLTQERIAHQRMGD
T2 sequence (Q13617 whole entry, looked up): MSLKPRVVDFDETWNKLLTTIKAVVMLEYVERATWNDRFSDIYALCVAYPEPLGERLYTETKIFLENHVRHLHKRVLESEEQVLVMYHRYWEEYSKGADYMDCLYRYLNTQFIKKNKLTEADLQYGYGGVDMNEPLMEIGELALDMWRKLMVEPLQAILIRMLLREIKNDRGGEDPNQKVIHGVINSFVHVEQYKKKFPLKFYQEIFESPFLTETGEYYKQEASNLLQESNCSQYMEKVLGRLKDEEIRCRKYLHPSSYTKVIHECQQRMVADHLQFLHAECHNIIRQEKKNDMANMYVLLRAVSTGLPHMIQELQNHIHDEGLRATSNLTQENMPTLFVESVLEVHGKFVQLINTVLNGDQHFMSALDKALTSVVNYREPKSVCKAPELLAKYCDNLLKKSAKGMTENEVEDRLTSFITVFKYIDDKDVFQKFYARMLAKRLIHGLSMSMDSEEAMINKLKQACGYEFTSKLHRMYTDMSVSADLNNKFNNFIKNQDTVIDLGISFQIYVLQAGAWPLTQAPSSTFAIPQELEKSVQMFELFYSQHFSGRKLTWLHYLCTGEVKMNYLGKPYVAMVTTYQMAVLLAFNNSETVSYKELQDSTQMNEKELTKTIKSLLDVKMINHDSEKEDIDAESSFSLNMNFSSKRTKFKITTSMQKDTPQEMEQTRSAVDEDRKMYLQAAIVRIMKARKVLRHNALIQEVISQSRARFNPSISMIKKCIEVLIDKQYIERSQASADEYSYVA

CCN(CCCCCCC#Cc1cccc2c1CN(C1CCC(=O)NC1=O)C2=O)CCOc1ccc(C(=O)c2c(-c3ccc(O)cc3)sc3cc(O)ccc23)cc1 (stereo not drawn)
Ratio [1]: 143
Ratio [2]: 135
Ratio [3]: 160
Ratio [4]: 174

CC(=O)N[C@H](C(=O)N1C[C@H](O)C[C@H]1C(=O)N[C@@H](C)c1ccc(Cl)cc1)C(C)(C)C
IC50 [5]: 7870 nM

CCN(CCOCCOCCOCC#Cc1cccc2c1CN(C1CCC(=O)NC1=O)C2=O)CCOc1ccc(C(=O)c2c(-c3ccc(O)cc3)sc3cc(O)ccc23)cc1 (stereo not drawn)
Ratio [1]: 124
Ratio [2]: 149
Ratio [3]: 146
Ratio [4]: 165

CCN(CCCCCCCC(=O)N[C@H](C(=O)N1C[C@H](O)C[C@H]1C(=O)N[C@@H](C)c1ccc(-c2scnc2C)cc1)C(C)(C)C)CCOc1ccc(C(=O)c2c(-c3ccc(O)cc3)sc3cc(O)ccc23)cc1
Ratio [6]: 21
Ratio [7]: 0.4
Ratio [8]: 0.3
Ratio [9]: 64

CC(=O)N[C@H](C(=O)N1C[C@H](O)C[C@H]1C(=O)N[C@@H](C)c1ccc(C(C)C)cc1)C(C)(C)C
IC50 [5]: 41000 nM

C[C@]12CC[C@@H]3c4ccc(O)cc4C[C@@H](CCCCCCCCC[S+]([O-])CCCC(F)(F)C(F)(F)F)[C@H]3[C@@H]1CC[C@@H]2O (stereo partly drawn) [FULVESTRANT]
GI50 (MCF7 [10]): 0.17 nM
Imax (MCF7 [11]): 43.8%
Activity (MCF7 [12]): Active

CCN(CCOCCOCCOCCC(=O)N[C@H](C(=O)N1C[C@H](O)C[C@H]1C(=O)N[C@@H](C)c1ccc(-c2scnc2C)cc1)C(C)(C)C)CCOc1ccc(C(=O)c2c(-c3ccc(O)cc3)sc3cc(O)ccc23)cc1
Ratio [6]: 101
Ratio [7]: 0.6
Ratio [8]: 0.4
Ratio [9]: 67

O=C(c1ccc(OCCN2CCCCC2)cc1)c1c(-c2ccc(O)cc2)sc2cc(O)ccc12 [RALOXIFENE]
GI50 (MCF7 [10]): 0.079 nM
Imax (MCF7 [11]): 34%
Activity (MCF7 [12]): Active

CC(C)C[C@H](NC(=O)[C@H](CCc1ccccc1)NC(=O)CN1CCOCC1)C(=O)N[C@@H](Cc1ccccc1)C(=O)N[C@@H](CC(C)C)C(=O)[C@@]1(C)CO1
Activity [13]: inactive

C#Cc1ccc([C@H](C)NC(=O)[C@@H]2C[C@@H](O)CN2C(=O)[C@@H](NC(C)=O)C(C)(C)C)cc1
IC50 [5]: 879 nM

CC(=O)N[C@H](C(=O)N1C[C@H](O)C[C@H]1C(=O)N[C@@H](C)c1ccc(C2CC2)cc1)C(C)(C)C
IC50 [5]: 6110 nM

CCNCCc1ccc(CN(CC)c2cc(OC)ccc2[C@@H]2CCc3cc(O)ccc3C2)cc1 [ELACESTRANT]
Ratio [6]: 89
Ratio [7]: 171
Ratio [8]: 159
GI50 (MCF7 [10]): 0.028 nM
Imax (MCF7 [11]): 25.7%

CC(=O)N[C@H](C(=O)N1C[C@H](O)C[C@H]1C(=O)N[C@@H](C)c1ccc(-c2scnc2C)cc1)C(C)(C)C
IC50 [5]: 196 nM
